Results from ChEMBL document CHEMBL3763095, “Naphtho[1',2':4,5]imidazo[1,2-a]pyridine-5,6-diones: Synthesis, enzymatic reduction and cytotoxic activity” (Bioorg Med Chem Lett, 2016).
The source made the active and inactive calls. The calls are words filed in the database; no cut-off is given here.

Legend:
[1] = biological target: NAD(P)H dehydrogenase [quinone] 1 (Homo sapiens) (UniProt P15559); assay: Substrate inhibition of NQO1 (unknown origin) by spectrophotometric analysis in the presence of 12.5 to 200 uM NADPH
NAD(P)H dehydrogenase [quinone] 1 (Homo sapiens), sequence (P15559 whole entry): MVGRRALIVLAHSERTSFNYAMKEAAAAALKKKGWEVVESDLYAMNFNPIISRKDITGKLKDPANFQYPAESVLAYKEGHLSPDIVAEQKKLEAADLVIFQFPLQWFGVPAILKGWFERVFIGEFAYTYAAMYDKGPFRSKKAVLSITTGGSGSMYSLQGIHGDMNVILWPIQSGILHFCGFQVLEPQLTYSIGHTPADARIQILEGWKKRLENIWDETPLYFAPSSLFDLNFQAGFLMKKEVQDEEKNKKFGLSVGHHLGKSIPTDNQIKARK

Escherichia coli = assay: Antibacterial activity against Escherichia coli ATCC 25922 after 16 hrs by two-fold microdillution method; type: functional, organism-based
[2] = biological target: NAD(P)H dehydrogenase [quinone] 1 (Homo sapiens) (UniProt P15559); assay: Activity of NQO1 (unknown origin) assessed as reduction of cytochrome c at 5 to 15 uM by spectrophotometric analysis relative to NADPH oxidation rate; parameters: scale not given: the % may be the effect or the level left
Procedure, shortened: (§1)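 NQO1-catalysed quinone reduction coupled to cytochrome c (50 µM) as the terminal single-electron acceptor.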

Salmonella enterica = assay: Antibacterial activity against Salmonella enterica SL 5676 after 16 hrs by two-fold microdillution method; type: functional, organism-based
[3] = biological target: NAD(P)H dehydrogenase [quinone] 1 (Homo sapiens) (UniProt P15559); assay: Activity of NQO1 (unknown origin) assessed as O2 uptake at 5 to 15 uM by polarographic analysis in the presence of catalase and 150 to 200 uM NADPH
[4] = biological target: NAD(P)H dehydrogenase [quinone] 1 (Homo sapiens) (UniProt P15559); assay: Activity of NQO1 (unknown origin) assessed as reduction of cytochrome c at 5 to 15 uM in the presence of superoxide dismutase and 150 to 200 uM of NADPH; procedure, shortened: as §1

Question: With `O=C1C(=O)c2c(nc3ccccn23)-c2ccccc21` as the compound, how does the inhibition [1] read?
Answer: Active

Question: And the Activity (Escherichia coli)?
Answer: inactive

Question: And the Activity [2]?
Answer: 180%

Question: And the Activity (Salmonella enterica)?
Answer: inactive

Question: And the Activity [3]?
Answer: inactive

Question: And the Activity [4]?
Answer: inactive

Question: Which results are given for `Cc1cccn2c3c(nc12)-c1ccccc1C(=O)C3=O`?
Answer: Activity (Escherichia coli): inactive; Activity [2]: 180%; Activity (Salmonella enterica): inactive; Activity [3]: inactive; Activity [4]: inactive

Question: What does the source list for `O=C1C(=O)c2c(nc3ccc(Br)cn23)-c2ccccc21`?
Answer: Activity (Escherichia coli): inactive; Activity [2]: 180%; Activity (Salmonella enterica): inactive; Activity [3]: inactive; Activity [4]: inactive

Question: For `O=C1C(=O)c2c(nc3ccc([N+](=O)[O-])cn23)-c2ccccc21`, which Activity (Escherichia coli) is on record?
Answer: inactive

Question: And the Activity [2]?
Answer: 180%

Question: What about the Activity (Salmonella enterica) of the same compound?
Answer: inactive

Question: And the Activity [3]?
Answer: inactive

Question: And the Activity [4]?
Answer: inactive

Question: Which Activity (Escherichia coli) does the source give for `O=C1C(=O)c2c(nc3ccc4ccccc4n23)-c2ccccc21` here?
Answer: inactive

Question: And the Activity [2]?
Answer: 180%

Question: And the Activity (Salmonella enterica)?
Answer: inactive

Question: What about the Activity [3] of the same compound?
Answer: inactive

Question: And the Activity [4]?
Answer: inactive

Question: `O=C1C(=O)c2c(nc3ccc(F)cn23)-c2ccccc21` was tested. Which Activity (Escherichia coli) did it give?
Answer: inactive

Question: And the Activity [2]?
Answer: 180%

Question: What about the Activity (Salmonella enterica) of the same compound?
Answer: inactive

Question: What about the Activity [3] of the same compound?
Answer: inactive

Question: What about the Activity [4] of the same compound?
Answer: inactive

Question: With `Cc1ccn2c3c(nc2c1)-c1ccccc1C(=O)C3=O` as the compound, how does the Activity (Escherichia coli) read?
Answer: inactive

Question: And the Activity [2]?
Answer: 180%

Question: What about the Activity (Salmonella enterica) of the same compound?
Answer: inactive

Question: And the Activity [3]?
Answer: inactive

Question: What about the Activity [4] of the same compound?
Answer: inactive

Question: `O=C1C(=O)c2c(nc3ccc(C(F)(F)F)cn23)-c2ccccc21` was tested. Which Activity (Escherichia coli) did it give?
Answer: inactive

Question: And the Activity [2]?
Answer: 180%

Question: What about the Activity (Salmonella enterica) of the same compound?
Answer: inactive

Question: What about the Activity [3] of the same compound?
Answer: inactive

Question: What about the Activity [4] of the same compound?
Answer: inactive

Question: What does the source list for `O=C1C(=O)c2c(nc3ccc(Cl)cn23)-c2ccccc21`?
Answer: Activity (Escherichia coli): inactive; Activity [2]: 180%; Activity (Salmonella enterica): inactive; Activity [3]: inactive; Activity [4]: inactive

Question: `Cc1ccc2nc3c(n2c1)C(=O)C(=O)c1ccccc1-3` was tested. Which Activity (Escherichia coli) did it give?
Answer: inactive

Question: What about the Activity [2] of the same compound?
Answer: 180%

Question: What about the Activity (Salmonella enterica) of the same compound?
Answer: inactive

Question: What about the Activity [3] of the same compound?
Answer: inactive

Question: And the Activity [4]?
Answer: inactive

Question: How did the inhibition [1] turn out when `COc1ccc2nc3c(n2c1)C(=O)C(=O)c1ccccc1-3` was run?
Answer: Active

Question: What about the Activity (Escherichia coli) of the same compound?
Answer: inactive

Question: What about the Activity [2] of the same compound?
Answer: 180%

Question: What about the Activity (Salmonella enterica) of the same compound?
Answer: inactive

Question: And the Activity [3]?
Answer: inactive

Question: And the Activity [4]?
Answer: inactive

Question: Which Activity (Escherichia coli) does the source give for `O=C1C(=O)c2c(nc3ccccn23)-c2ccc([N+](=O)[O-])cc21` here?
Answer: inactive

Question: And the Activity [2]?
Answer: 180%

Question: And the Activity (Salmonella enterica)?
Answer: inactive

Question: What about the Activity [3] of the same compound?
Answer: inactive

Question: What about the Activity [4] of the same compound?
Answer: inactive

Question: Which Activity (Escherichia coli) does the source give for `O=C1C(=O)c2c(nc3ncccn23)-c2ccccc21` here?
Answer: inactive

Question: What about the Activity [2] of the same compound?
Answer: 180%

Question: What about the Activity (Salmonella enterica) of the same compound?
Answer: inactive

Question: And the Activity [3]?
Answer: inactive

Question: And the Activity [4]?
Answer: inactive
